A selection: hits, their analogues and other compounds. The true share with any hit is near 1.5%.
Wnt bcat act = activators of Wnt/beta-catenin signaling; Wnt/beta-catenin reporter cell assay, activator, plate reader; activation, % at 9.35 µM; actives 1.2% (n = 300,000); AID 743398; in the data active means activation above about 30%, passing the limit was not always enough; inconclusive means no clear call, values can overlap the other calls;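 further: 0% = neutral control wells and 100% = positive control wells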
Cneo AK release = Cryptococcus neoformans lysis via adenylate kinase release; C. neoformans lysis, adenylate kinase release luminescence, 4 h; normalised: neutral wells 0, clomiphene wells 100; lysis activity, % at 15 µM; actives 0.2% (n = 360,000); AID 651654;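 active means mean lysis activity across replicates of at least 80%, whatever share of replicates individually reach that level; inactive means mean lysis activity below 80%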
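Material – Cryptococcus neoformans yeast cells · Quantity – 5 × 10^6 yeast cells/mL · Buffer or medium – YPD medium · Compound – single dose · Timing – 4 h static compound exposure, 37 °C, read 1 h post-reagent · Signal – adenylate kinase release luminescence · Read-out basis – lysis from increased AK signal · Benchmarks – Clomiphene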
MITF TRPM1 HTS = MITF TRPM1 promoter activation in melanoma cells. SK-MEL-5 TRPM1-promoter luciferase, 24 h; % of positive control, neutral wells = 0. AID 588334. actives 0.75% (n = 300,000). activation, % at 12.5 µM;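 active means mean activation of at least 80% with every replicate also reaching 80%; inconclusive means mean reaches 80% but some replicate falls short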;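 further: 0% = neutral control wells and 100% = parthenolide positive control wells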
PGC1a acetyl inh = PGC1a acetylation modulation, inhibitor mode; U2OS PGC1a acetylation, AlphaScreen anti-acetyl-lysine; with virally co-expressed GCN5 acetyltransferase; inhibition, % at 15.6 µM; actives 0.17% (n = 350,000); AID 651687;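 active means every replicate shows inhibition of at least 40%; inconclusive means mean inhibition at least 40% but some replicate below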;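 further: 0% = neutral control wells and 100% = positive control wells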
Numbers without * were called inactive; ? = inconclusive; / = not tested or not shown.

SMILES | Wnt bcat act | Cneo AK release | MITF TRPM1 HTS | PGC1a acetyl inh
COc1cccc2c1OCC(C(=O)Nc1nccs1)=C2 | ? | -3 | 119* | -1
N/C(=N\OC(=O)c1ccccc1)c1cccnc1 | 51* | / | 17 | 17
COC(=O)c1nn(-c2ccc(OC)cc2)c(=O)cc1O | -5 | 6 | 9 | /
CO[C@H]1CC[C@H]2CCOc3c(C#N)cccc3C(=O)N(C)C[C@H](c3ccccc3)CC(=O)N(C)C[C@@H]1O2 | / | 27 | / | 2
C[C@H]1CN([C@@H](C)CO)S(=O)(=O)c2ccc(-c3cccc(C#N)c3)cc2O[C@@H]1CN(C)C(=O)C1CC1 | / | 3 | / | -6
C(#CC1CCCCC1)c1ccc2c(c1)COc1c3ccccc3nn1-2 | 35* | -1 | / | /
Cc1ccc(OCC(=O)Nc2cccc(O)c2)cc1C | 49* | -3 | 104* | -8
CCCc1cn(CC[C@@H]2CC[C@H](NC(=O)C3CC3)[C@@H](CO)O2)nn1 | / | 45 | / | 5
Cc1cc(-c2onc(C)c2C(N)=O)no1 | 38* | / | -10 | -1
CC(=O)c1cccc(Nc2nc(-c3cccnc3)cs2)c1 | 17 | 4 | / | 2
CC(C(=O)Nc1ccc2c(c1)OCCO2)n1nnc(-c2ccccc2)n1 (configuration not stated) | -6 | / | 13 | /
C[C@@H]1CN([C@@H](C)CO)C(=O)c2cc(NS(=O)(=O)c3ccc(F)cc3)ccc2O[C@@H](C)CCCCO[C@@H]1CN(C)Cc1ccc2c(c1)OCO2 | / | 99* | / | 1
Fc1ccc(-n2nnc(-c3cccnc3)n2)cc1 | 32* | -1 | 62 | -2
Nc1c(-c2ccc(Cl)cc2)nnn1-c1ccccc1 | 67* | -2 | / | -5
COc1ccc(C(=O)O/N=C(\N)c2ccccc2)cc1 | 27 | -4 | 49 | -15
CN(C)C(=O)c1ccc(-c2ccc([C@H]3[C@H](CO)N4CCCCN(CCC(F)(F)F)C[C@@H]34)cc2)cc1 | / | 96* | / | 14
C[C@H]1CN([C@@H](C)CO)C(=O)Cc2cc(NC(=O)C3CC3)ccc2O[C@@H]1CN(C)CC1CCCCC1 | / | -2 | / | -23
Cc1noc(C)c1NC(=O)Nc1ccc2c(c1)C(=O)N([C@H](C)CO)C[C@@H](C)[C@H](CN(C)S(C)(=O)=O)OCCCC[C@@H](C)O2 | / | 103* | / | 9
CC(Sc1nc2ccccc2[nH]1)C(=O)O (configuration not stated) | 0 | 7 | 11 | 1
Cc1ccccc1OCc1nc(-c2ccccc2)no1 | / | -4 | 97* | -5
CC(C)C(=O)Nc1cccc(C(=O)Nc2nnc(C(C)C)s2)c1 | / | 1 | 91* | 2
Nc1ccc(C#Cc2ccc3sc4ccccc4c(=O)c3c2)cc1 | 18 | 9 | 66 | 3
O=C(Nc1ccc2c(c1)OCO2)c1cccc(Cl)c1 | -1 | 0 | 104* | -18
COC(=O)c1ccccc1NC(=O)Nc1cc(C(C)(C)C)on1 | ? | 5 | 39 | /
Cc1cc(NC2CCCC2)n2ncc(-c3ccccc3)c2n1 | 0 | -2 | 18 | 5
SMILES | Wnt bcat act | Cneo AK release | MITF TRPM1 HTS | PGC1a acetyl inh
COc1ccc(C(=O)c2oc3ccccc3c2N)cc1 | / | -4 | 50 | /
Cc1ccc(S(=O)(=O)Nc2ccc3c(c2)C(=O)N([C@H](C)CO)C[C@H](C)[C@H](CN(C)S(=O)(=O)c2ccccc2)OCCCC[C@@H](C)O3)cc1 | / | 1 | / | 6
COC(=O)CSc1nc2ccc(C)cc2cc1C#N | 67* | / | 53 | /
COc1ccc(C(c2c(O)ccc3ccccc23)N2CCOCC2)c(OC)c1 (configuration not stated) | 76* | -6 | / | -23
CCN1[C@@H]2c3ccc(-c4ccccc4OC)c(=O)n3C[C@@H]2[C@@H](CO)[C@@H]1C(=O)NCc1ccc(F)cc1 | / | -5 | / | /
CCOC(=O)C1=C(CP(=O)(c2ccccc2)c2ccccc2)NC(=O)NC1c1ccc(Cl)cc1 (configuration not stated) | -6 | 1 | -6 | 5
O=c1cc(-c2ccccc2)nc2n1Cc1ccccc1-2 | / | 2 | -2 | 6
O=C1CC(c2ccc(O)cc2)Oc2ccccc21 (configuration not stated) | -2 | -3 | 83* | /
C[C@H](CO)N1C[C@H](C)[C@H](CN(C)Cc2ccncc2)Oc2ccc(N(C)C)cc2CC1=O | / | -3 | / | -12
Cc1cc(O)c(NC(=O)c2cccc([N+](=O)[O-])c2)cc1C | 30* | 2 | 7 | -1
S=C(NCCCc1ccccc1)Nc1ccccc1 | 2 | 104* | -4 | 5
C[C@H]1CCCCO[C@H](CN(C)C(=O)C2CCCCC2)[C@@H](C)CN([C@@H](C)CO)C(=O)c2cc(NC(=O)Nc3ccc(C(F)(F)F)cc3)ccc2O1 | / | -1 | / | 7
C[C@@H]1CN([C@@H](C)CO)C(=O)c2cc(NC(=O)Nc3ccc4c(c3)OCO4)ccc2O[C@H]1CN(C)Cc1ccc(-c2ccccc2)cc1 | / | -1 | / | 0
COc1ccc(S(=O)(=O)N(C)C[C@H]2Oc3c(NC(=O)NC4CCCCC4)cccc3C(=O)N([C@@H](C)CO)C[C@H]2C)cc1 | / | 0 | / | -12
Nc1cc2nsnc2cc1Br | / | -3 | -69 | 60*
O=C(C[C@H]1C[C@@H]2c3cc(NS(=O)(=O)c4ccc(F)cc4)ccc3O[C@@H]2[C@@H](CO)O1)N1CCc2ccccc2C1 | / | 1 | / | 50*
C[C@@H]1CN([C@@H](C)CO)C(=O)c2ccccc2-c2ccccc2CO[C@H]1CN(C)C(=O)Nc1cccc(F)c1 | / | 0 | / | -4
CCCn1c(C)cc(C(=O)CN2C(=O)c3ccccc3C2=O)c1C | 43* | / | 8 | 6
O=C(Nc1ccc(NC(=O)c2cccc([N+](=O)[O-])c2)cc1)c1cccc([N+](=O)[O-])c1 | 6 | -1 | / | -3
O=C(OCCc1cc2ccccc2c(=O)o1)c1cccs1 | 0 | -2 | 93* | 4
COc1ccc(-c2ccc3oc(-c4ccsc4)cc(=O)c3c2)cn1 | 48* | -4 | 138* | 4
O=C(/C=C/c1nc2ccccc2s1)N1CCCCCC1 | 10 | -4 | 100* | 5
C[C@H]1CN([C@@H](C)CO)C(=O)c2cccc(NC(=O)Nc3cccc4ccccc34)c2O[C@H]1CN(C)Cc1ccc(C(=O)Nc2ccccc2N)cc1 | / | / | / | -81
Cc1onc(-c2c(Cl)cccc2Cl)c1C(=O)N1C(C)CCCC1C (configuration not stated) | 3 | 1 | 1 | /
O=C(Nc1ccc(F)cc1Cl)c1ccc2c(=O)n3c(nc2c1)CCC3 | 29 | 1 | 102* | -3
SMILES | Wnt bcat act | Cneo AK release | MITF TRPM1 HTS | PGC1a acetyl inh
CSc1nncc(/C(C)=N\Nc2cccc(C)c2)n1 | 0 | 5 | 5 | -2
O=C(NCCc1ccccc1)c1ccc2nc(-c3ccco3)c(-c3ccco3)nc2c1 | / | -5 | / | 3
NC(=O)Cc1c[nH]c2cccc(O)c12 | 36* | 2 | / | -1
N/C(=N\OC(=O)Cc1ccccc1)c1cccc(Br)c1 | 3 | / | 14 | 1
COCCN(CCOC)C(=O)c1cc2sc3ccccc3c2s1 | -5 | 1 | 33 | -4
COc1ccc(-c2coc3cc(O)ccc3c2=O)cc1 | 47* | -2 | 76 | 6
Cc1noc(C)c1NC(=O)Nc1ccc2c(c1)C(=O)N([C@H](C)CO)C[C@@H](C)[C@H](CN(C)C(=O)Nc1ccc(C(F)(F)F)cc1)O2 | / | 5 | / | 6
